Assay results from ChEMBL document CHEMBL1140385, “Synthesis and antibacterial activity of 3-substituted-6-(3-ethyl-4-methylanilino)uracils” (J Med Chem, 2005).
Converted amounts (≈) assume the structure as drawn.

Assays:
[1] = tested on: Staphylococcus aureus; experiment: In vitro minimum inhibitory concentration against Methicillin-resistant Staphylococcus aureus upon incubation at 37 degree C for 16 to 24 hr by dissolving in DMSO (1%); assay type: functional
Method in brief: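 Broth microdilution (modified NCCLS M7-A4). Staphylococci grown to log phase in Luria broth, seeded at (3-7) × 10⁵ CFU/mL. Compounds 2-fold diluted from DMSO stocks, 20 to 1.25 µg/mL, final 1% DMSO, in duplicate. Incubated 37 °C, 16-24 h, with shaking. OD600 read.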

[2] = target: DNA polymerase III PolC-type (Bacillus subtilis (strain 168), UniProt P13267); experiment: Inhibitory concentration against Bacillus subtilis DNA polymerase IIIC using [3H]dTMP 250 pM (30 degree C for 10 min)
Chain of DNA polymerase III PolC-type (P13267 whole entry, the tested form may be a part): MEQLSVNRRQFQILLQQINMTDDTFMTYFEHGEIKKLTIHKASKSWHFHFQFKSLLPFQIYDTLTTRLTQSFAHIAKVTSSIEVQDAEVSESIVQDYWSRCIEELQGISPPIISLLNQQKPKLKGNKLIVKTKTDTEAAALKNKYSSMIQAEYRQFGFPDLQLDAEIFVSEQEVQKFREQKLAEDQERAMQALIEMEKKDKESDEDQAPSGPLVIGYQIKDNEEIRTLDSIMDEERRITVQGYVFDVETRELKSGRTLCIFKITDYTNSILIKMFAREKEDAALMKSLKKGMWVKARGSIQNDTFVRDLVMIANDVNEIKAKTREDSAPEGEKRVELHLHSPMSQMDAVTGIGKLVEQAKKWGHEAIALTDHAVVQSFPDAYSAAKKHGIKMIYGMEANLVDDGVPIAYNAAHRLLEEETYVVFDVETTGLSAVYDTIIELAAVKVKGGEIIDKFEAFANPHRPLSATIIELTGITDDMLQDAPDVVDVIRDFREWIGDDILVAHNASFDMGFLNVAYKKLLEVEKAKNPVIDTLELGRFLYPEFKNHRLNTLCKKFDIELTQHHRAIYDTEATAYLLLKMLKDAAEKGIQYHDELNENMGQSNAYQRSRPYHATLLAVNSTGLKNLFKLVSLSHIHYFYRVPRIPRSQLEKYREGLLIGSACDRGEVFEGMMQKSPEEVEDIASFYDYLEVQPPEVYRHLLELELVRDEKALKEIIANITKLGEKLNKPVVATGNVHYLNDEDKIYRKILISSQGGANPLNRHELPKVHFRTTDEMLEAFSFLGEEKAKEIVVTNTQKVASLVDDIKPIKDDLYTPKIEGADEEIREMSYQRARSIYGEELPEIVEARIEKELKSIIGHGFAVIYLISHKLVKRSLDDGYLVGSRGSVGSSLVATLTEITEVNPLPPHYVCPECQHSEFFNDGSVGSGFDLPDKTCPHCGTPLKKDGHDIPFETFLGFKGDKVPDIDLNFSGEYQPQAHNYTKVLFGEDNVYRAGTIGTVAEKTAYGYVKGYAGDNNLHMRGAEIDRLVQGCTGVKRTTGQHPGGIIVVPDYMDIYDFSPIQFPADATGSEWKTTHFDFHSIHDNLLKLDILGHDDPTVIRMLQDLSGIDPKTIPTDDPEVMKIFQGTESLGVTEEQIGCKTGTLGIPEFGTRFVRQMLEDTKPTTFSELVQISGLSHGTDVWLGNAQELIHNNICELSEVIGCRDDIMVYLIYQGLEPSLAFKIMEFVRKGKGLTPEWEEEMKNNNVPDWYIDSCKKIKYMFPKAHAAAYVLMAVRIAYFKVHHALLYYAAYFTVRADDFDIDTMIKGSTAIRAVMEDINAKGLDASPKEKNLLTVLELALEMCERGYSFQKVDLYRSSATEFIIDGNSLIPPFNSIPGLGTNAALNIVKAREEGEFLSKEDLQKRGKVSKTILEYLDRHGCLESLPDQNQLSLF
Method in brief: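 Homogeneous recombinant B. subtilis pol IIIC, 0.025-0.06 units, acted on activated calf thymus DNA with Mg2+, DTT, glycerol, dATP, dCTP, dTTP and [3H]dTTP, without dGTP. Compounds were serially diluted from DMSO. Reactions ran 10 min at 30 °C, were stopped with TCA-pyrophosphate, and the filter-collected precipitate was scintillation counted. Apparent Ki was read directly from this truncated assay; average standard deviation ±44%.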

[3] = tested on: Enterococcus faecium; experiment: In vitro minimum inhibitory concentration against Enterococcus fecium upon incubation at 37 degree C for 16 to 24 hr by dissolving in DMSO (1%); assay type: functional
Method in brief: (§1)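 Broth microdilution (modified NCCLS M7-A4). Enterococci grown to log phase in brain-heart infusion broth, seeded at (3-7) × 10⁵ CFU/mL. Compounds 2-fold diluted from DMSO stocks, 20 to 1.25 µg/mL, final 1% DMSO, in duplicate. Incubated 37 °C, 16-24 h, with shaking. OD600 read.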

[4] = Area under the plasma concentration curve determined in mouse after subcutaneous administration at 60 mg/kg; assay type: ADME, organism-based; design: dose 60 mg/kg, route subcutaneous; settings: in vivo, sc
Method in brief: (§2)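 Male Swiss-Webster mice got single sc doses of 20 or 60 mg/kg in 30% aqueous HP-β-cyclodextrin, or 20, 200 or 400 mg/kg in KOH-neutralized PBS. Groups of three were bled by cardiac puncture before dosing and at 5, 15, 30, 60, 120 and 180 min, plus 360 min at 400 mg/kg. Plasma drug was measured by C18 reverse-phase HPLC at 282 nm against a spiked-plasma standard curve.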

[5] = Half life in mouse after subcutaneous administration at 20 mg/kg; assay type: ADME, organism-based; design: dose 20 mg/kg, route subcutaneous; settings: in vivo, sc; method in brief: as §2
[6] = tested on: Enterococcus faecium; experiment: In vitro minimum inhibitory concentration against Vancomycin resistant Enterococci faecium upon incubation at 37 degree C for 16 to 24 hr by dissolving in DMSO (1%); assay type: functional; method in brief: as §1
[7] = tested on: Staphylococcus aureus; experiment: Serum effect on MIC against Staphylococcus aureus (Smith) as ratio of MIC value in presence and absence of 50% fetal calf serum; assay type: functional
Method in brief: (§3)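 Broth microdilution MIC was repeated with 50% fetal calf serum added to the growth medium (LB for S. aureus, brain-heart infusion broth for E. faecalis). The inoculum was (3-7) × 10^5 CFU/mL in 1% DMSO, incubated at 37 °C for 16-24 h, and read by OD600. The serum effect is the MIC with serum relative to the MIC without serum.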

[8] = Maximum plasma concentration in mouse after intravenous administration at 20 mg/kg; assay type: ADME, organism-based; design: dose 20 mg/kg, route intravenous
Method in brief: (§4)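 Male Swiss-Webster mice (20-24 g) got a 20 mg/kg tail-vein iv bolus, either in 30% aqueous HP-β-cyclodextrin or in PBS neutralized with KOH. Groups of three were bled by cardiac puncture under halothane before dosing and at 2, 5, 15, 30, 60 and 120 min. Heparinized plasma was MeCN-treated and run on C18 HPLC at 282 nm against a spiked-plasma standard curve.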

[9] = tested on: Staphylococcus aureus; experiment: In vitro minimum inhibitory concentration against Staphylococcus aureus (Smith) upon incubation at 37 degree C for 16 to 24 hr by dissolving in DMSO (1%); assay type: functional
[10] = Maximum plasma concentration in mouse after subcutaneous administration at 60 mg/kg; assay type: ADME, organism-based; design: dose 60 mg/kg, route subcutaneous; settings: sc; method in brief: as §2
[11] = Maximum time taken to reach Cmax was determined in mouse after subcutaneous administration at 20 mg/kg; assay type: ADME, organism-based; design: dose 20 mg/kg, route subcutaneous; settings: in vivo, sc; method in brief: as §2
[12] = Half life in mouse after intravenous administration at 20 mg/kg; assay type: ADME, organism-based; design: dose 20 mg/kg, route intravenous; settings: in vivo; method in brief: as §4
[13] = Maximum plasma concentration in mouse after subcutaneous administration at 20 mg/kg; assay type: ADME, organism-based; design: dose 20 mg/kg, route subcutaneous; settings: sc; method in brief: as §2
[14] = Maximum time taken to reach Cmax was determined in mouse after subcutaneous administration at 60 mg/kg; assay type: ADME, organism-based; design: dose 60 mg/kg, route subcutaneous; settings: in vivo, sc; method in brief: as §2
[15] = Area under the plasma concentration curve determined in mouse after intravenous administration at 20 mg/kg; assay type: ADME, organism-based; design: dose 20 mg/kg, route intravenous; settings: in vivo; method in brief: as §4
[16] = Area under the plasma concentration curve determined in mouse after subcutaneous administration at 20 mg/kg; assay type: ADME, organism-based; design: dose 20 mg/kg, route subcutaneous; settings: in vivo, sc; method in brief: as §2
[17] = tested on: Enterococcus faecalis; experiment: In vitro minimum inhibitory concentration against Enterococcus faecalis upon incubation at 37 degree C for 16 to 24 hr by dissolving in DMSO (1%); assay type: functional
Method in brief: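 Log-phase E. faecalis was grown in brain-heart infusion broth and seeded at (3-7) × 10^5 CFU/mL. Duplicate 2-fold dilutions ran from 20 to 1.25 µg/mL, final 1% DMSO. After 16-24 h at 37 °C with shaking, OD600 was read.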

[18] = tested on: Staphylococcus aureus; experiment: Effect on survival of staphylococcus aureus (Smith) ip-infected mice at a concentration 20 mg/kg; assay type: functional
Method in brief: (§5)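 Male pathogen-free Swiss-Webster mice (20-24 g), groups of five, infected ip with ca. 10⁸ CFU log-phase S. aureus Smith (grown 37 °C in LB, washed, in 0.5 mL LB). Single ip dose 15 min post-infection, in 10% DMSO/peanut oil or PBS. Survivors counted at 72 h post-infection.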

[19] = tested on: Staphylococcus aureus; experiment: Effect on survival of staphylococcus aureus (Smith) ip-infected mice at a concentration 10 mg/kg; assay type: functional; method in brief: as §5
[20] = tested on: Staphylococcus aureus; experiment: In vitro minimum inhibitory concentration against Staphylococcus aureus upon incubation at 37 degree C for 16 to 24 hr by dissolving in DMSO (1%); assay type: functional
[21] = tested on: Bacillus subtilis; experiment: In vitro minimum inhibitory concentration against Bacillus subtilis upon incubation at 37 degree C for 16 to 24 h; assay type: functional
[22] = tested on: Enterococcus faecalis; experiment: Serum effect on MIC of compound was measured against Enterococcus faecalis as ratio of MIC value in presence and absence of 50% fetal calf serum; assay type: functional; method in brief: as §3
[23] = tested on: Staphylococcus aureus; experiment: Effect on survival of staphylococcus aureus (Smith) ip-infected mice at 20 mg/kg; assay type: functional; method in brief: as §5

SMILES: CCc1cc(Nc2cc(=O)n(CCCCO)c(=O)[nH]2)ccc1C
- MIC [1]: 5 µg/mL (≈ 15.8 µM)
- Ki [2]: 55 nM
- MIC [3]: 5 µg/mL (≈ 15.8 µM)
- AUC [4]: 20200 ng·h/mL
- half-life [5]: 29.3 min
- MIC [6]: 5 µg/mL (≈ 15.8 µM)
- MIC+/MIC- [7]: 7.5
- Cmax [8]: 53000 ng/mL
- MIC [9]: 5 µg/mL (≈ 15.8 µM)
- Cmax [10]: 13000 ng/mL
- Tmax [11]: 15 min
- half-life [12]: 33 min
- Cmax [13]: 5100 ng/mL
- Tmax [14]: 15 min
- AUC [15]: 4800 ng·h/mL
- AUC [16]: 7780 ng·h/mL
- MIC [17]: 5 µg/mL (≈ 15.8 µM)
- Activity [18]: 5
- Activity [19]: 3

SMILES: CCc1cc(Nc2cc(=O)n(CCCO)c(=O)[nH]2)ccc1C
- MIC [1]: 5 µg/mL (≈ 16.5 µM)
- Ki [2]: 130 nM
- MIC [3]: 2.5 µg/mL (≈ 8.24 µM)
- MIC [6]: 2.5 µg/mL (≈ 8.24 µM)
- MIC+/MIC- [7]: 5.6
- MIC [20]: 2.5 µg/mL (≈ 8.24 µM)
- MIC [9]: 5 µg/mL (≈ 16.5 µM)
- MIC [21]: < 1.25 µg/mL
- MIC [17]: 5 µg/mL (≈ 16.5 µM)

SMILES: CCc1cc(Nc2cc(=O)n(CCCN3CCOCC3)c(=O)[nH]2)ccc1C
- MIC [1]: 10 µg/mL (≈ 26.8 µM)
- MIC [3]: 5 µg/mL (≈ 13.4 µM)
- MIC [6]: 5 µg/mL (≈ 13.4 µM)
- MIC+/MIC- [7]: 2.9
- MIC [9]: 10 µg/mL (≈ 26.8 µM)
- MIC+/MIC- [22]: 1.6
- MIC [17]: 10 µg/mL (≈ 26.8 µM)

SMILES: CCn1cc(C(=O)O)c(=O)c2cc(F)c(N3CCNCC3)cc21 [NORFLOXACIN]
- MIC [1]: 40 µg/mL (≈ 125 µM)
- MIC [3]: 10 µg/mL (≈ 31.3 µM)
- MIC [6]: 80 µg/mL (≈ 251 µM)
- MIC+/MIC- [7]: 0.4
- MIC [20]: 0.625 µg/mL (≈ 1.96 µM)
- MIC [9]: 0.156 µg/mL (≈ 0.489 µM)
- MIC+/MIC- [22]: 2.2
- MIC [21]: 0.313 µg/mL (≈ 0.98 µM)
- MIC [17]: 2.5 µg/mL (≈ 7.83 µM)

SMILES: CCc1cc(Nc2cc(=O)n(CCCC#N)c(=O)[nH]2)ccc1C
- MIC [1]: 5 µg/mL (≈ 16 µM)
- MIC [3]: 5 µg/mL (≈ 16 µM)
- MIC [6]: 5 µg/mL (≈ 16 µM)
- MIC+/MIC- [7]: 5.4
- MIC [20]: 5 µg/mL (≈ 16 µM)
- MIC [17]: 5 µg/mL (≈ 16 µM)
- Activity [19]: 2

SMILES: CCc1cc(Nc2cc(=O)n(CCCCCCCCN3CCOCC3)c(=O)[nH]2)ccc1C
- MIC [1]: 20 µg/mL (≈ 45.2 µM)
- Ki [2]: 76 nM
- MIC [3]: 10 µg/mL (≈ 22.6 µM)
- MIC [6]: 5 µg/mL (≈ 11.3 µM)
- MIC+/MIC- [7]: >7.1
- MIC [20]: 10 µg/mL (≈ 22.6 µM)
- MIC [9]: 10 µg/mL (≈ 22.6 µM)
- MIC+/MIC- [22]: >12.8
- MIC [21]: 2.5 µg/mL (≈ 5.65 µM)
- MIC [17]: 10 µg/mL (≈ 22.6 µM)

SMILES: CCc1cc(Nc2cc(=O)n(CCCCN3CCOCC3)c(=O)[nH]2)ccc1C
- MIC [1]: 10 µg/mL (≈ 25.9 µM)
- MIC [3]: 2.5 µg/mL (≈ 6.47 µM)
- MIC [6]: 5 µg/mL (≈ 12.9 µM)
- MIC+/MIC- [7]: 2.3
- Activity [23]: 4
- MIC [20]: 10 µg/mL (≈ 25.9 µM)
- MIC+/MIC- [22]: 3.2
- MIC [17]: 5 µg/mL (≈ 12.9 µM)
- Activity [19]: 2
